Experimental data: ChEMBL document CHEMBL3751714, “Antileishmanial activity of novel indolyl-coumarin hybrids: Design, synthesis, biological evaluation, molecular docking study and in silico ADME prediction” (Bioorg Med Chem Lett, 2016)
Values after ≈ are worked out from the molar mass of the structure shown.

Test system: Leishmania donovani
Experiment: Antileishmanial activity against promastigotes of Leishmania donovani MHOM/IN/80/DD8 after 72 hrs by MTT assay
Format: functional, organism-based
Conditions: MHOM/IN/80/DD8, 72 h
How it was run: (§1)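 Cultured L. donovani promastigotes (strain […]) were exposed to the compounds. Viability was read by a modified MTT assay, in which formazan output tracks metabolically active cells. The concentration that cut growth by 50% (IC50) was found by graphic interpolation.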

Q: Which IC50 does the source give for `COc1ccc(C(CC(=O)c2c(O)c3ccccc3oc2=O)c2c[nH]c3ccccc23)cc1` (configuration not stated) here?
A: 174 µg/mL (≈ 396 µM)

Q: With `COc1ccc(OC)c(C(CC(=O)c2c(O)c3ccccc3oc2=O)c2c[nH]c3ccccc23)c1` (configuration not stated) as the molecule, how does the IC50 read?
A: 99 µg/mL (≈ 211 µM)

Q: Which IC50 does the source give for `O=C(CC(c1ccc(Cl)cc1)c1c[nH]c2ccccc12)c1c(O)c2ccccc2oc1=O` (configuration not stated) here?
A: 125 µg/mL (≈ 282 µM)

Q: Which IC50 does the source give for `COc1ccc(C(CC(=O)c2c(O)c3ccccc3oc2=O)c2c[nH]c3ccccc23)cc1OC` (configuration not stated) here?
A: 212 µg/mL (≈ 452 µM)

Q: For `O=C(CC(c1c(Cl)cccc1Cl)c1c[nH]c2ccccc12)c1c(O)c2ccccc2oc1=O` (configuration not stated), which IC50 is on record?
A: 95 µg/mL (≈ 199 µM)

Q: With `O=C(CC(c1ccccc1)c1c[nH]c2ccccc12)c1c(O)c2ccccc2oc1=O` (configuration not stated) as the molecule, how does the IC50 read?
A: 95.5 µg/mL (≈ 233 µM)

Q: With `O=C(CC(c1ccc(O)c(O)c1)c1c[nH]c2ccccc12)c1c(O)c2ccccc2oc1=O` (configuration not stated) as the molecule, how does the IC50 read?
A: 231 µg/mL (≈ 523 µM)

Q: For `N#Cc1ccc(C(CC(=O)c2c(O)c3ccccc3oc2=O)c2c[nH]c3ccccc23)cc1` (configuration not stated), which IC50 is on record?
A: 102 µg/mL (≈ 234 µM)

Q: Which IC50 does the source give for `O=C(CC(c1ccc(O)cc1)c1c[nH]c2ccccc12)c1c(O)c2ccccc2oc1=O` (configuration not stated) here?
A: 288 µg/mL (≈ 676 µM)

Q: For `COc1ccc(C(CC(=O)c2c(O)c3ccccc3oc2=O)c2c[nH]c3ccccc23)c(OC)c1` (configuration not stated), which IC50 is on record?
A: 250 µg/mL (≈ 531 µM)

Q: With `O=C(CC(c1ccccc1Cl)c1c[nH]c2ccccc12)c1c(O)c2ccccc2oc1=O` (configuration not stated) as the molecule, how does the IC50 read?
A: 102 µg/mL (≈ 230 µM)

Q: Which IC50 does the source give for `O=C(CC(c1ccc(F)cc1)c1c[nH]c2ccccc12)c1c(O)c2ccccc2oc1=O` (configuration not stated) here?
A: 156 µg/mL (≈ 364 µM)

Test system: not listed separately
Experiment: Antioxidant activity of the compound assessed as DPPH radical scavenging after 30 mins by spectrophotometric analysis
Format: physicochemical
Conditions: not given
How it was run: (§2)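 DPPH radical scavenging assay. The control contained all reagents except the test compound. % scavenging = [(A control − A sample)/[…]] × 100, taken from absorbance readings.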

Q: With `COc1ccc(C(CC(=O)c2c(O)c3ccccc3oc2=O)c2c[nH]c3ccccc23)cc1` (configuration not stated) as the molecule, how does the IC50 read?
A: 16.21 µg/mL (≈ 36.9 µM)

Q: For `COc1ccc(OC)c(C(CC(=O)c2c(O)c3ccccc3oc2=O)c2c[nH]c3ccccc23)c1` (configuration not stated), which IC50 is on record?
A: 19.02 µg/mL (≈ 40.5 µM)

Q: With `O=C1O[C@H]([C@@H](O)CO)C(O)=C1O` [ASCORBIC ACID] as the molecule, how does the IC50 read?
A: 12.8 µg/mL (≈ 72.7 µM)

Q: With `O=C(CC(c1ccc(Cl)cc1)c1c[nH]c2ccccc12)c1c(O)c2ccccc2oc1=O` (configuration not stated) as the molecule, how does the IC50 read?
A: 46.35 µg/mL (≈ 104 µM)

Q: With `COc1ccc(C(CC(=O)c2c(O)c3ccccc3oc2=O)c2c[nH]c3ccccc23)cc1OC` (configuration not stated) as the molecule, how does the IC50 read?
A: 63.16 µg/mL (≈ 135 µM)

Q: For `O=C(CC(c1c(Cl)cccc1Cl)c1c[nH]c2ccccc12)c1c(O)c2ccccc2oc1=O` (configuration not stated), which IC50 is on record?
A: 13.49 µg/mL (≈ 28.2 µM)

Q: Which IC50 does the source give for `O=C(CC(c1ccccc1)c1c[nH]c2ccccc12)c1c(O)c2ccccc2oc1=O` (configuration not stated) here?
A: 12.4 µg/mL (≈ 30.3 µM)

Q: Which IC50 does the source give for `O=C(CC(c1ccc(O)c(O)c1)c1c[nH]c2ccccc12)c1c(O)c2ccccc2oc1=O` (configuration not stated) here?
A: 71.08 µg/mL (≈ 161 µM)

Q: With `N#Cc1ccc(C(CC(=O)c2c(O)c3ccccc3oc2=O)c2c[nH]c3ccccc23)cc1` (configuration not stated) as the molecule, how does the IC50 read?
A: 13.74 µg/mL (≈ 31.6 µM)

Q: With `O=C(CC(c1ccc(O)cc1)c1c[nH]c2ccccc12)c1c(O)c2ccccc2oc1=O` (configuration not stated) as the molecule, how does the IC50 read?
A: 58.91 µg/mL (≈ 138 µM)

Q: For `COc1ccc(C(CC(=O)c2c(O)c3ccccc3oc2=O)c2c[nH]c3ccccc23)c(OC)c1` (configuration not stated), which IC50 is on record?
A: 13.24 µg/mL (≈ 28.2 µM)

Q: Which IC50 does the source give for `O=C(CC(c1ccccc1Cl)c1c[nH]c2ccccc12)c1c(O)c2ccccc2oc1=O` (configuration not stated) here?
A: 39.62 µg/mL (≈ 89.3 µM)

Q: Which IC50 does the source give for `Cc1cc(C(C)(C)C)c(O)c(C(C)(C)C)c1` [BUTYLATED HYDROXYTOLUENE] here?
A: 16.5 µg/mL (≈ 74.9 µM)

Q: For `O=C(CC(c1ccc(F)cc1)c1c[nH]c2ccccc12)c1c(O)c2ccccc2oc1=O` (configuration not stated), which IC50 is on record?
A: 47.35 µg/mL (≈ 111 µM)

Test system: HeLa
Experiment: Cytotoxicity against human HeLa cells assessed as cell viability at 100 ug/ml by microscopic analysis
Format: cell-based
Conditions: not given
How it was run: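 HeLa cells were treated at 100 μg/mL and assessed by the MTT method. Cells were also viewed under a microscope at 10X magnification.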

Q: For `O=C(CC(c1c(Cl)cccc1Cl)c1c[nH]c2ccccc12)c1c(O)c2ccccc2oc1=O` (configuration not stated), which Activity is on record?
A: Non-toxic

Test system: Leishmania major
Experiment: Antileishmanial activity against stationary-phase promastigotes of Leishmania major MRHO/IR/75/ER assessed as parasite growth inhibition after 48 hrs by Neubar chamber method
Format: functional, organism-based
Conditions: not given

Q: For `CC(C)=CCC/C(C)=C/CC/C(C)=C/COc1ccc2ccc(=O)oc2c1` [UMBELLIPRENIN], which IC50 is on record?
A: 13.3 µM

Test system: Leishmania major
Experiment: Antileishmanial activity against promastigotes of Leishmania major MHOM/IL/67/LRC-L43 assessed as parasite growth inhibition after 24 hrs by uranyl acetate/ magnesium uranyl acetate/lead citrate staining-based electron microscopic analysis
Format: functional, organism-based
Conditions: MHOM/IL/67/LRC-L43, 24 h

Q: With `C=CC(C)(C)c1cc(/C=C/C(=O)c2ccc(O)cc2)c(OC)cc1O` [LICOAGROCHACONE A] as the molecule, how does the IC50 read?
A: 2.5 µg/mL (≈ 7.39 µM)

Test system: Leishmania donovani
Experiment: Antileishmanial activity against promastigotes of Leishmania donovani assessed as parasite growth inhibition
Format: functional, organism-based
Conditions: not given
How it was run: as §1

Q: For `C=CC(C)(C)c1cc(/C=C/C(=O)c2ccc(O)cc2)c(OC)cc1O` [LICOAGROCHACONE A], which IC50 is on record?
A: 2.7 µM

Test system: not listed separately
Experiment: Antioxidant activity assessed as ABTS radical scavenging activity by TEAC assay
Format: physicochemical
Conditions: not given

Q: Which IC50 does the source give for `O=c1oc2ccccc2cc1C1=Nn2c(nnc2-c2ccccc2)SC1` here?
A: 39.9 µg/mL (≈ 111 µM)

Test system: not listed separately
Experiment: Antioxidant activity of the compound
Format: physicochemical
Conditions: not given
How it was run: as §2

Q: For `O=C(/C=C/c1ccc(O)c(O)c1)c1ccc(O)cc1O` [BUTEIN], which IC50 is on record?
A: 3.3 µg/mL (≈ 12.1 µM)
